The text below walks through data of the array DNA melting data of Ke et al. (doi:10.1101/2024.01.08.574731).

Data set [1] is described as follows: folding enthalpy; higher = less favourable; fluorescence melt of hairpins on a sequencing array, two-state fit. The conditions noted are these: sodium 0.088 M. The method, boiled down:
(§1)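 Hairpins were imaged by Cy3 fluorescence on a sequenced MiSeq flow cell with annealed Cy3 and quencher oligos, in 50 mM Na-HEPES pH 8.0, 25 mM NaCl, in 2.5 °C steps up to 60 °C. Bootstrapped two-state fits of normalised signals gave melting temperature and folding enthalpy. Four replicates were combined by inverse variance, and fitted temperatures were raised by 9.35 °C to match UV melts.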

The nature of data set [2]: melting temperature; fluorescence melt of hairpins on a sequencing array, two-state fit, raised by 9.35 °C to match UV melts. The conditions noted are these: sodium 0.088 M. In a few lines: as §1

Turning to GAATTGAAAAATTC (((((....))))), the folding enthalpy in data set [1] was -13.5 kcal/mol. The Tm in data set [2] worked out at 31.7 °C.
On the same counts, the results for GAATTGCGAAAGCAGTTC (((.(((....))).))) are -30.3 kcal/mol and 51.5 °C.
Turning to GAATTGGAAACAATTC ((((((....)))))), the folding enthalpy in data set [1] was -35.6 kcal/mol. For the same sequence, the Tm in data set [2] amounted to 47.3 °C.
On the same counts, the results for GAATTGGGAAACCAACTC ((.((((....)))).)) are -10.9 kcal/mol and 26 °C.
For GAATTGGGAAACTGATTC ((((..(....)..)))), the folding enthalpy in data set [1] was -13.2 kcal/mol. Besides, the Tm in data set [2] was 25.6 °C.
Consider GAATTTGGAAACAAGTTC (((.(((....))).))), for which the folding enthalpy in data set [1] was -28.8 kcal/mol. The Tm in data set [2] amounted to 33.8 °C.
Consider GAATTTGGAAACGAATTC (((((.(....).))))), for which, in data set [1], the folding enthalpy is -35.8 kcal/mol. In addition, in data set [2], the Tm worked out at 38.8 °C.
For GACAAACCGAAAGGTGTC (((..(((....)))))), the folding enthalpy in data set [1] was -19.8 kcal/mol. The Tm in data set [2] is 43.2 °C.
For the sequence GACAAACGAAAGTTAGTC (((.(((....))).))), the folding enthalpy in data set [1] was -30.9 kcal/mol. In addition, the Tm in data set [2] was 44.3 °C.
As for GACAAAGGAAACTTCGTC (((.(((....))).))), in data set [1], the folding enthalpy was -17 kcal/mol. Further, in data set [2], the Tm stood at 26.7 °C.
On the same counts, the results for GACAAAGGAAACTTTGCC (.(((((....))))).) are -21.6 kcal/mol and 33.3 °C.
Taken in the same sequence, the figures for GACAACGAAAGTTAGTC ((((((....))).))) were -24.7 kcal/mol and 42.4 °C.
On to GACAACGAAAGTTCGGTC ((((((....)))..))), for which the folding enthalpy in data set [1] was -17.7 kcal/mol. The Tm in data set [2] was 30.7 °C.
With GACAACGAAAGTTCGTC ((((((....))).))), in data set [1], the folding enthalpy was -21 kcal/mol. The Tm in data set [2] was determined as 42.6 °C.
As for GACAACGAAAGTTGTC ((((((....)))))), the folding enthalpy in data set [1] is -24.8 kcal/mol. In data set [2], the Tm worked out at 67.9 °C.
Taken in the same sequence, the figures for GACAACGAAAGTTTAGTC ((((((....)))..))) were -16 kcal/mol and 30.4 °C.
On the same counts, the results for GACAACGAAAGTTTGGTC ((((((....)))..))) are -16.4 kcal/mol and 32.9 °C.
Taken in the same sequence, the figures for GACAACGAAAGTTTTGTC ((((((....)))..))) were -24.7 kcal/mol and 31.8 °C.
On to GACAACGGAAACGTCGTC (((.(((....))).))), for which the folding enthalpy in data set [1] was -29.5 kcal/mol. In addition, the Tm in data set [2] was 43.4 °C.
As for GACAACGGAAACGTTGCC (.(((((....))))).), the folding enthalpy in data set [1] was -17.4 kcal/mol. The Tm in data set [2] is 44.9 °C.
Regarding GACAAGCGAAAGCTCGTC (((.(((....))).))), the folding enthalpy in data set [1] was -21 kcal/mol. In addition, the Tm in data set [2] amounted to 49.3 °C.
Regarding GACAAGGGAAACTTTGTC (((((.(....).))))), the folding enthalpy in data set [1] is -27.1 kcal/mol. In data set [2], the Tm was 36.9 °C.
On the same counts, the results for GACAATGCGAAAGCAGTC (((..(((....)))))) are -14 kcal/mol and 40.4 °C.
Taken in the same sequence, the figures for GACAATGGAAACATCGTC (((.(((....))).))) were -26.4 kcal/mol and 32.5 °C.
Turning to GACACCGAAAGGTAGTC ((((((....))).))), the folding enthalpy in data set [1] is -22.5 kcal/mol. Besides, the Tm in data set [2] is 50.1 °C.
For GACACCGAAAGGTCCGTC ((((((....)))..))), the folding enthalpy in data set [1] is -16.9 kcal/mol. The Tm in data set [2] came out at 31.4 °C.
On the same counts, the results for GACACCGAAAGGTGGTC ((((((....))).))) are -12.8 kcal/mol and 55.6 °C.
As for GACACCGAAAGGTGTGTC ((((((....)))..))), in data set [1], the folding enthalpy was -11.3 kcal/mol. Besides, the Tm in data set [2] worked out at 61.6 °C.
Consider GACACCGAAAGGTTGTC ((((((....))).))), for which the folding enthalpy in data set [1] is -25.3 kcal/mol. In addition, the Tm in data set [2] worked out at 53.2 °C.
GACACGGAAACGTGTC ((((((....)))))): the folding enthalpy in data set [1] was -34.9 kcal/mol. Also, in data set [2], the Tm was 67.7 °C.
As to GACACGGGAAACCGCATC ((..(((....)))..)), in data set [1], the folding enthalpy is -11.1 kcal/mol. Besides, in data set [2], the Tm is 20.4 °C.
With GACACTGCGAAAGCAGTC (((..(((....)))))), in data set [1], the folding enthalpy was -8.12 kcal/mol. For the same sequence, the Tm in data set [2] was 31.4 °C.
On the same counts, the results for GACAGACGAAAGTCCGTC (((.(((....))).))) are -26 kcal/mol and 47.5 °C.
For GACAGAGAAATCTGTC ((((((....)))))), the folding enthalpy in data set [1] was -33.2 kcal/mol. Further, the Tm in data set [2] was determined as 50.9 °C.
On the same counts, the results for GACAGAGGAAACTCTGCC (.(((((....))))).) are -15.5 kcal/mol and 41.9 °C.
For GACAGAGGAAACTCTGTC (((((((....))))))), the folding enthalpy in data set [1] was -41.3 kcal/mol. Besides, the Tm in data set [2] was 60.6 °C.
